Reference: ChEMBL document CHEMBL4014308, “Amphiphilic Tobramycin-Lysine Conjugates Sensitize Multidrug Resistant Gram-Negative Bacteria to Rifampicin and Minocycline” (J Med Chem, 2017)
In brackets after ≈: the same amount, converted by molar mass. Activity calls are given as the source filed them. The rule behind the calls is not given here.

What was measured:
Format in all cases: functional
Pseudomonas aeruginosa [1] = test: Antibacterial activity against multidrug/extremely drug-resistant/colistin-susceptible Pseudomonas aeruginosa isolate 101885 after 18 hrs by microtiter dilution assay; conditions: isolate 101885, 18 h
Method in brief: (§1)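 Broth microdilution following CLSI guidelines. An overnight culture was adjusted to 0.5 McFarland in saline, then diluted 1:50 in Mueller-Hinton broth. This inoculum was added in equal volume to 2-fold serial dilutions of agent in MHB and incubated 18 h at 37 °C. MIC was the lowest concentration with no visible growth.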

Enterococcus faecalis = test: Antibacterial activity against Enterococcus faecalis ATCC 29212 after 24 hrs by […] dilution method; conditions: ATCC 29212, 24 h
Escherichia coli [2] = test: Antibacterial activity against gentamicin-resistant Escherichia coli isolate CAN-ICU 61714 after 24 hrs by […] dilution method; conditions: isolate CAN-ICU 61714, 24 h
Pseudomonas aeruginosa [3] = test: Antibacterial activity against multidrug/extremely drug-resistant/colistin-susceptible Pseudomonas aeruginosa isolate 100036 after 18 hrs by microtiter dilution assay; conditions: isolate 100036, 18 h; method in brief: as §1
Pseudomonas aeruginosa [4] = test: Synergistic antibacterial activity against Pseudomonas aeruginosa PAO1 after 18 hrs in presence of rifampicin by checkerboard assay
Method in brief: (§2)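 Checkerboard in MHB: antibiotic diluted along one axis and adjuvant along the other (10 × 7 matrix). Inoculum was a 1:50 dilution in MHB of a 0.5 McFarland saline suspension; incubated 18 h at 37 °C. Each FIC = concentration in the no-growth well divided by the MIC alone; FIC index = sum of both FICs. ≤0.5 synergy, 0.5–4 no interaction, ≥4 antagonism.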

Acinetobacter baumannii = test: Antibacterial activity against Acinetobacter baumannii isolate CAN-ICU 63169 after 24 hrs by […] dilution method; conditions: isolate CAN-ICU 63169, 24 h
Pseudomonas aeruginosa [5] = test: Antibacterial activity against multidrug/extremely drug-resistant/colistin-resistant Pseudomonas aeruginosa isolate 101243 after 18 hrs by microtiter dilution assay; conditions: isolate 101243, 18 h; method in brief: as §1
Escherichia coli [6] = test: Antibacterial activity against Escherichia coli ATCC 25922 after 24 hrs by […] dilution method; conditions: ATCC 25922, 24 h
Pseudomonas aeruginosa [7] = test: Antibacterial activity against multidrug/extremely drug-resistant/colistin-resistant Pseudomonas aeruginosa isolate 91433 after 18 hrs by microtiter dilution assay; conditions: isolate 91433, 18 h; method in brief: as §1
Escherichia coli [8] = test: Antibacterial activity against amikacin-resistant Escherichia coli isolate CAN-ICU 63074 after 24 hrs by […] dilution method; conditions: isolate CAN-ICU 63074, 24 h
Pseudomonas aeruginosa [9] = test: Induction of cytoplasmic membrane depolarization in Pseudomonas aeruginosa PAO1 up to 1200 secs by diSC3-5 staining based fluorescence assay
Method in brief: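 Mid-log PAO1 washed in 5 mM HEPES pH 7.4 with 20 mM glucose and resuspended to OD600 0.05. Cells were loaded with 0.2 mM EDTA and 0.4 µM diSC3-5 for 2 h at 37 °C in the dark, then equilibrated with 100 mM KCl for 30 min. Agent was added and fluorescence followed at 622/670 nm; agents tested at 32 µg/mL.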

Pseudomonas aeruginosa [10] = test: Antibacterial activity against multidrug/extremely drug-resistant/colistin-susceptible Pseudomonas aeruginosa isolate P259-96918 after 18 hrs by microtiter dilution assay; conditions: isolate P259-96918, 18 h; method in brief: as §1
[11] = tested on: Staphylococcus epidermidis; test: Antibacterial activity against methicillin-resistant Staphylococcus epidermidis isolate CAN-ICU 61589 after 24 hrs by […] dilution method; conditions: isolate CAN-ICU 61589, 24 h
Pseudomonas aeruginosa [12] = test: Antibacterial activity against Pseudomonas aeruginosa PAO1 after 18 hrs by microtiter dilution assay; conditions: PAO1, 18 h; method in brief: as §1
Pseudomonas aeruginosa [13] = test: Antibacterial activity against gentamicin-resistant Pseudomonas aeruginosa isolate CAN-ICU 62308 after 24 hrs by […] dilution method; conditions: isolate CAN-ICU 62308, 24 h
Staphylococcus aureus [14] = test: Antibacterial activity against Staphylococcus aureus ATCC 29213 after 24 hrs by […] dilution method; conditions: ATCC 29213, 24 h
Klebsiella pneumoniae = test: Antibacterial activity against Klebsiella pneumoniae ATCC 13883 after 24 hrs by […] dilution method; conditions: ATCC 13883, 24 h
[15] = tested on: Stenotrophomonas maltophilia; test: Antibacterial activity against Stenotrophomonas maltophilia isolate CAN-ICU 62584 after 24 hrs by […] dilution method; conditions: isolate CAN-ICU 62584, 24 h
Escherichia coli [16] = test: Antibacterial activity against gentamicin/tobramycin/ciprofloxacin-resistant Escherichia coli isolate CANWARD-2011 97615 harboring AAC3-2A after 24 hrs by […] dilution method; conditions: isolate CANWARD-2011 97615, 24 h
Pseudomonas aeruginosa [17] = test: Antibacterial activity against multidrug/extremely drug-resistant/colistin-susceptible Pseudomonas aeruginosa isolate P262-101856 after 18 hrs by microtiter dilution assay; conditions: isolate P262-101856, 18 h; method in brief: as §1
Pseudomonas aeruginosa [18] = test: Antibacterial activity against Pseudomonas aeruginosa PAO1 assessed as ratio of MIC after 25 serial passages to MIC before 25 serial passages by microtiter dilution assay
Method in brief: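 Sequential passaging of wild-type PAO1 with single drugs or drug combinations. MIC was tested in MHB for 18 h. Cells from the well at half the MIC were adjusted to 0.5 McFarland in saline, diluted 1:50 in fresh MHB and used for the next MIC test. This was repeated for 25 passages, and the fold change in MIC was plotted against passage number.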

Pseudomonas aeruginosa [19] = test: Antibacterial activity against Pseudomonas aeruginosa ATCC 27853 after 24 hrs by […] dilution method; conditions: ATCC 27853, 24 h
Streptococcus pneumoniae = test: Antibacterial activity against Streptococcus pneumoniae ATCC 49619 after 24 hrs by […] dilution method; conditions: ATCC 49619, 24 h
[20] = tested on: Staphylococcus epidermidis; test: Antibacterial activity against methicillin-susceptible Staphylococcus epidermidis isolate CANWARD-2008 81388 after 24 hrs by […] dilution method; conditions: isolate CANWARD-2008 81388, 24 h
Staphylococcus aureus [21] = test: Antibacterial activity against methicillin resistant Staphylococcus aureus ATCC 33592 after 24 hrs by […] dilution method; conditions: ATCC 33592, 24 h
Enterococcus faecium = test: Antibacterial activity against Enterococcus faecium ATCC 27270 after 24 hrs by […] dilution method; conditions: ATCC 27270, 24 h
Pseudomonas aeruginosa [22] = test: Antibacterial activity against gentamicin/tobramycin-resistant Pseudomonas aeruginosa isolate CANWARD-2011 96846 after 24 hrs by […] dilution method; conditions: isolate CANWARD-2011 96846, 24 h
Pseudomonas aeruginosa [23] = test: Synergistic antibacterial activity against Pseudomonas aeruginosa PAO1 after 18 hrs in presence of minocycline by checkerboard assay; method in brief: as §2
Pseudomonas aeruginosa [24] = test: Antibacterial activity against multidrug/extremely drug-resistant/colistin-susceptible Pseudomonas aeruginosa isolate P264-104354 after 18 hrs by microtiter dilution assay; conditions: isolate P264-104354, 18 h; method in brief: as §1

Structure (SMILES): NC[C@H]1O[C@H](O[C@H]2[C@H](O)[C@@H](O[C@H]3O[C@H](CO)[C@@H](O)[C@H](N)[C@H]3O)[C@H](N)C[C@@H]2N)[C@H](N)C[C@@H]1O [TOBRAMYCIN]
- MIC (Pseudomonas aeruginosa [1]): 0.25 µg/mL (≈ 0.535 µM)
- MIC (Enterococcus faecalis): 8 µg/mL (≈ 17.1 µM)
- MIC (Escherichia coli [2]): 8 µg/mL (≈ 17.1 µM)
- MIC (Pseudomonas aeruginosa [3]): 64 µg/mL (≈ 137 µM)
- Activity (Pseudomonas aeruginosa [4]): inactive
- MIC (Acinetobacter baumannii): 32 µg/mL (≈ 68.4 µM)
- MIC (Pseudomonas aeruginosa [5]): 256 µg/mL (≈ 548 µM)
- MIC (Escherichia coli [6]): 0.5 µg/mL (≈ 1.07 µM)
- MIC (Pseudomonas aeruginosa [7]): 8 µg/mL (≈ 17.1 µM)
- MIC (Escherichia coli [8]): 8 µg/mL (≈ 17.1 µM)
- Activity (Pseudomonas aeruginosa [9]): Dose-dependent effect
- MIC (Pseudomonas aeruginosa [10]): 128 µg/mL (≈ 274 µM)
- MIC [11]: 1 µg/mL (≈ 2.14 µM)
- MIC (Pseudomonas aeruginosa [12]): 0.25 µg/mL (≈ 0.535 µM)
- MIC (Pseudomonas aeruginosa [13]): 16 µg/mL (≈ 34.2 µM)
- MIC (Staphylococcus aureus [14]): ≤ 0.25 µg/mL
- MIC (Klebsiella pneumoniae): ≤ 0.25 µg/mL
- MIC [15]: > 512 µg/mL
- MIC (Escherichia coli [16]): 128 µg/mL (≈ 274 µM)
- MIC (Pseudomonas aeruginosa [17]): 512 µg/mL (≈ 1100 µM)
- Ratio (Pseudomonas aeruginosa [18]): 256
- MIC (Pseudomonas aeruginosa [19]): 0.5 µg/mL (≈ 1.07 µM)
- MIC (Streptococcus pneumoniae): 2 µg/mL (≈ 4.28 µM)
- MIC [20]: ≤ 0.25 µg/mL
- MIC (Staphylococcus aureus [21]): ≤ 0.25 µg/mL
- MIC (Enterococcus faecium): 8 µg/mL (≈ 17.1 µM)
- MIC (Pseudomonas aeruginosa [22]): 256 µg/mL (≈ 548 µM)
- Activity (Pseudomonas aeruginosa [23]): inactive
- MIC (Pseudomonas aeruginosa [24]): 128 µg/mL (≈ 274 µM)
